# Measured values taken from ChEMBL document CHEMBL2086252, “Syntheses and evaluation of anticonvulsant activity of novel branched alkyl carbamates” (J Med Chem, 2012).
# Active and inactive are the calls of the source. No cut-off for these calls is given here.
# Columns and labels:
# Mus musculus [1] = assay: Anticonvulsant activity in albino CF1 mouse assessed as protection against maximal electroshock-induced seizures at 100 mg/kg, ip after 0.5 hrs; assay type: functional, organism-based; set-up: dose 100 mg/kg
# Outline: (§1)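 Mice dosed ip at 30, 100 or 300 mg/kg, then tested 0.5 h and 4 h after administration in the MES or scMet test. Protection was recorded as animals protected over animals tested. Neurotoxicity was recorded as motor impairment or sedation, as animals affected over animals tested.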
# Mus musculus [2] = assay: Neurotoxicity in albino CF1 mouse assessed as minimal motor impairment at 3 mg/kg, ip after 0.5 hrs by rotarod test; assay type: toxicity, organism-based; set-up: dose 3 mg/kg, route intraperitoneal; settings: in vivo
# Rattus norvegicus [3] = assay: Anticonvulsant activity in Sprague-Dawley albino rat assessed as protection against maximal electroshock-induced seizures at 30 mg/kg, po after 15 mins; assay type: functional, organism-based; set-up: dose 30 mg/kg
# Outline: (§2)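 Rats dosed orally. Anti-MES protection was scored as animals protected over animals tested at each time after dosing. Neurotoxicity was scored as motor impairment or sedation, as animals affected over animals tested.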
# [4] = Neurotoxicity in po dosed Sprague-Dawley albino rat assessed as minimal motor impairment by rotarod test; assay type: toxicity, organism-based; settings: in vivo
# Outline: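 Rats dosed orally; 4 rats per time point after dosing. Neurotoxicity was scored as motor impairment or sedation and reported as number of animals affected over number tested.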
# Mus musculus [5] = assay: Anticonvulsant activity in albino CF1 mouse assessed as protection against maximal electroshock-induced seizures at 10 mg/kg, ip after 0.5 hrs; assay type: functional, organism-based; set-up: dose 10 mg/kg
# Rattus norvegicus [6] = assay: Neurotoxicity in pilocarpine-induced status epilepticus Sprague-Dawley albino rat model assessed as minimal motor impairment at 200 mg/kg, ip after 0.5 hrs by rotarod test; assay type: toxicity, organism-based; set-up: dose 200 mg/kg, route intraperitoneal; settings: in vivo
# Outline: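 Rat pilocarpine status epilepticus model: test carbamate given at 0 or 30 min after the first observed Racine stage 3 motor seizure, which marks SE onset. Neurotoxicity was scored within the same model.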
# Rattus norvegicus [7] = assay: Neurotoxicity in Sprague-Dawley albino rat assessed as minimal motor impairment at 30 mg/kg, po by rotarod test; assay type: toxicity, organism-based; set-up: dose 30 mg/kg, route oral; settings: in vivo; outline: as §2
# Mus musculus [8] = assay: Neurotoxicity in albino CF1 mouse assessed as minimal motor impairment at 30 mg/kg, ip after 4 hrs by rotarod test; assay type: toxicity, organism-based; set-up: dose 30 mg/kg, route intraperitoneal; settings: in vivo; outline: as §1
# Mus musculus [9] = assay: Neurotoxicity in albino CF1 mouse assessed as minimal motor impairment at 10 mg/kg, ip after 0.5 hrs by rotarod test; assay type: toxicity, organism-based; set-up: dose 10 mg/kg, route intraperitoneal; settings: in vivo
# Rattus norvegicus [10] = assay: Protective index, ratio of TD50 for po dosed Sprague-Dawley albino rat by rotarod test to ED50 for po dosed Sprague-Dawley albino rat by maximal electroshock seizures test; assay type: functional
# Outline: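 Protective index calculated as TD50/ED50, with TD50 and ED50 taken from the same species and dosing route.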
# Mus musculus [11] = assay: Anticonvulsant activity in albino CF1 mouse assessed as protection against subcutaneous metrazol-induced seizures at 30 mg/kg, ip after 0.5 hrs; assay type: functional, organism-based; set-up: dose 30 mg/kg; outline: as §1
# Mus musculus [12] = assay: Anticonvulsant activity in albino CF1 mouse assessed as protection against subcutaneous metrazol-induced seizures at 30 mg/kg, ip after 4 hrs; assay type: functional, organism-based; set-up: dose 30 mg/kg; outline: as §1
# Rattus norvegicus [13] = assay: Anticonvulsant activity in po dosed Sprague-Dawley albino rat assessed as protection against maximal electroshock-induced seizures; assay type: functional
# Outline: (§3)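 Quantitative testing: rats dosed orally or ip in MES and scMet tests, and mice dosed ip, including the 6 Hz (32 mA) psychomotor seizure test. ED50 and TD50 were reported in mg/kg with ranges in parentheses. Protective index was calculated as TD50/ED50.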
# Mus musculus [14] = assay: Anticonvulsant activity in ip dosed albino CF1 mouse assessed as protection against maximal electroshock-induced seizures; assay type: functional; outline: as §3
# Mus musculus [15] = assay: Neurotoxicity in albino CF1 mouse assessed as minimal motor impairment at 30 mg/kg, ip after 0.5 hrs by rotarod test; assay type: toxicity, organism-based; set-up: dose 30 mg/kg, route intraperitoneal; settings: in vivo; outline: as §1
# [16] = Neurotoxicity in ip dosed albino CF1 mouse assessed as minimal motor impairment by rotarod test; assay type: toxicity, organism-based; settings: in vivo; outline: as §3
# Mus musculus [17] = assay: Neurotoxicity in albino CF1 mouse assessed as minimal motor impairment at 300 mg/kg, ip after 0.5 hrs by rotarod test; assay type: toxicity, organism-based; set-up: dose 300 mg/kg, route intraperitoneal; settings: in vivo; outline: as §1
# Rattus norvegicus [18] = assay: Anticonvulsant activity in Sprague-Dawley albino rat assessed as protection against maximal electroshock-induced seizures at 30 mg/kg, po after 1 hr; assay type: functional, organism-based; set-up: dose 30 mg/kg; outline: as §2
# Mus musculus [19] = assay: Anticonvulsant activity in albino CF1 mouse assessed as protection against subcutaneous metrazol-induced seizures at 300 mg/kg, ip after 0.5 hrs; assay type: functional, organism-based; set-up: dose 300 mg/kg; outline: as §1
# Mus musculus [20] = assay: Anticonvulsant activity in albino CF1 mouse assessed as protection against subcutaneous metrazol-induced seizures at 300 mg/kg, ip after 4 hrs; assay type: functional, organism-based; set-up: dose 300 mg/kg; outline: as §1
# Mus musculus [21] = assay: Anticonvulsant activity in albino CF1 mouse assessed as protection against maximal electroshock-induced seizures at 3 mg/kg, ip after 0.5 hrs; assay type: functional, organism-based; set-up: dose 3 mg/kg
# Mus musculus [22] = assay: Anticonvulsant activity in albino CF1 mouse assessed as protection against maximal electroshock-induced seizures at 30 mg/kg, ip after 4 hrs; assay type: functional, organism-based; set-up: dose 30 mg/kg; outline: as §1
# Mus musculus [23] = assay: Anticonvulsant activity in albino CF1 mouse assessed as protection against maximal electroshock-induced seizures at 100 mg/kg, ip after 4 hrs; assay type: functional, organism-based; set-up: dose 100 mg/kg; outline: as §1
# Mus musculus [24] = assay: Neurotoxicity in albino CF1 mouse assessed as minimal motor impairment at 100 mg/kg, ip after 4 hrs by rotarod test; assay type: toxicity, organism-based; set-up: dose 100 mg/kg, route intraperitoneal; settings: in vivo; outline: as §1
# Mus musculus [25] = assay: Anticonvulsant activity in albino CF1 mouse assessed as protection against maximal electroshock-induced seizures at 300 mg/kg, ip after 4 hrs; assay type: functional, organism-based; set-up: dose 300 mg/kg; outline: as §1
# Mus musculus [26] = assay: Anticonvulsant activity in albino CF1 mouse assessed as protection against maximal electroshock-induced seizures at 300 mg/kg, ip after 0.5 hrs; assay type: functional, organism-based; set-up: dose 300 mg/kg; outline: as §1
# Mus musculus [27] = assay: Anticonvulsant activity in albino CF1 mouse assessed as protection against maximal electroshock-induced seizures at 30 mg/kg, ip after 0.5 hrs; assay type: functional, organism-based; set-up: dose 30 mg/kg; outline: as §1
# Rattus norvegicus [28] = assay: Anticonvulsant activity in Sprague-Dawley albino rat assessed as protection against maximal electroshock-induced seizures at 30 mg/kg, po after 30 mins; assay type: functional, organism-based; set-up: dose 30 mg/kg; outline: as §2
# Mus musculus [29] = assay: Anticonvulsant activity in albino CF1 mouse assessed as protection against subcutaneous metrazol-induced seizures at 100 mg/kg, ip after 4 hrs; assay type: functional, organism-based; set-up: dose 100 mg/kg; outline: as §1
# Mus musculus [30] = assay: Neurotoxicity in albino CF1 mouse assessed as minimal motor impairment at 300 mg/kg, ip after 4 hrs by rotarod test; assay type: toxicity, organism-based; set-up: dose 300 mg/kg, route intraperitoneal; settings: in vivo; outline: as §1
# Rattus norvegicus [31] = assay: Anticonvulsant activity in Sprague-Dawley albino rat assessed as protection against maximal electroshock-induced seizures at 30 mg/kg, po after 4 hrs; assay type: functional, organism-based; set-up: dose 30 mg/kg; outline: as §2
# Rattus norvegicus [32] = assay: Anticonvulsant activity in ip dosed Sprague-Dawley albino rat assessed as protection against pilocarpine-induced status epilepticus after 0.5 hrs; assay type: functional
# Outline: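 Pilocarpine status epilepticus model in rats. Number and severity of convulsive seizures were observed behaviourally.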
smiles,measurement,setting,value
NC(=O)OCCc1ccccc1 [PHENYLETHYL CARBAMATE],Activity,Mus musculus [1],Active
same,Activity,Mus musculus [2],Non-toxic
same,Activity,Rattus norvegicus [3],Active
same,TD50,[4],< 400 mg/kg
same,Activity,Mus musculus [5],inactive
same,Activity,Rattus norvegicus [6],Toxic
same,Activity,Rattus norvegicus [7],Non-toxic
same,Activity,Mus musculus [8],Non-toxic
same,Activity,Mus musculus [9],Non-toxic
same,Ratio TD50/ED50,Rattus norvegicus [10],<25
same,Activity,Mus musculus [11],inactive
same,Activity,Mus musculus [12],inactive
same,ED50,Rattus norvegicus [13],16 mg/kg
same,ED50,Mus musculus [14],18 mg/kg
same,Activity,Mus musculus [15],Non-toxic
same,TD50,[16],114 mg/kg
same,Activity,Mus musculus [17],Toxic
same,Activity,Rattus norvegicus [18],Active
same,Activity,Mus musculus [19],Active
same,Activity,Mus musculus [20],inactive
same,Activity,Mus musculus [21],inactive
same,Activity,Mus musculus [22],inactive
same,Activity,Mus musculus [23],inactive
same,Activity,Mus musculus [24],Non-toxic
same,Activity,Mus musculus [25],Active
same,Activity,Mus musculus [26],Active
same,Activity,Mus musculus [27],Active
same,Activity,Rattus norvegicus [28],Active
same,Activity,Mus musculus [29],inactive
same,Activity,Mus musculus [30],Non-toxic
same,Activity,Rattus norvegicus [31],inactive
same,ED50,Rattus norvegicus [32],105 mg/kg
same,ED97,Rattus norvegicus [32],221 mg/kg
